Measured values taken from ChEMBL document CHEMBL4177600, “Identification of novel PI3K inhibitors through a scaffold hopping strategy” (Bioorg Med Chem Lett, 2017).
In brackets after ≈: the same amount, converted by molar mass.

Columns and labels:
[1] = Tmax in BALB-C mouse at 10 mg/kg, po by LC-MS/MS analysis; type: ADME, organism-based; settings: in vivo
Procedure, shortened: (§1)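 BALB-C mice dosed IV in 10% NMP/50% PEG300/40% saline or PO in 10% NMP/90% PEG300. Plasma sampled at 6 (IV) or 8 (PO) time points and quantified by LC/MS/MS. Parameters come from a bicompartmental model fit; values are means of 3 independent samples. Plasma levels were compared with AKT-P EC50 from U2OS cells converted to ng/ml.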

[2] = Half-life in BALB-C mouse at 10 mg/kg, po by LC-MS/MS analysis; type: ADME, organism-based; settings: in vivo
Procedure, shortened: (§2)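 BALB-C mice dosed IV (10% NMP/50% PEG300/40% saline) or PO (10% NMP/90% PEG300). Plasma sampled at 6 (IV) or 8 (PO) time points; compound measured by LC/MS/MS. Parameters from bicompartmental model fit; each value is the mean of 3 independent samples.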

[3] = Oral bioavailability in BALB-C mouse at 10 mg/kg by LC-MS/MS analysis; type: ADME, organism-based; settings: in vivo; procedure, shortened: as §1
[4] = tested on: Mus musculus; assay: Time at which plasma concentration stays above cellular EC50 for inhibition of AKT phosphorylation in BALB-C mouse at 10 mg/kg, po measured up to 24 hrs by LC-MS/MS analysis; type: organism-based; settings: in vivo; procedure, shortened: as §1
[5] = tested on: U2OS; assay: Inhibition of AKT phosphorylation in human U2OS cells
[6] = Tmax in BALB-C mouse at 5 mg/kg, po by LC-MS/MS analysis; type: ADME, organism-based; settings: in vivo; procedure, shortened: as §1
[7] = Cmax in BALB-C mouse at 5 mg/kg, po by LC-MS/MS analysis; type: ADME, organism-based; parameters: dose 5 mg/kg, route oral; settings: in vivo; procedure, shortened: as §2
[8] = AUC (infinity) in BALB-C mouse at 5 mg/kg, po by LC-MS/MS analysis; type: ADME, organism-based; parameters: dose 5 mg/kg, route oral, time infinity; settings: in vivo; procedure, shortened: as §2
[9] = Half-life in BALB-C mouse at 5 mg/kg, po by LC-MS/MS analysis; type: ADME, organism-based; settings: in vivo; procedure, shortened: as §2
[10] = Oral bioavailability in BALB-C mouse at 5 mg/kg by LC-MS/MS analysis; type: ADME, organism-based; settings: in vivo; procedure, shortened: as §1
[11] = tested on: U2OS; assay: Inhibition of AKT phosphorylation in human U2OS cells; remark: listed apart in the source
[12] = AUC (infinity) in BALB-C mouse at 3 mg/kg, iv by LC-MS/MS analysis; type: ADME, organism-based; parameters: dose 3 mg/kg, time infinity, route intravenous; settings: in vivo; procedure, shortened: as §2
[13] = Tmax in BALB-C mouse at 9 mg/kg, po by LC-MS/MS analysis; type: ADME, organism-based; settings: in vivo; procedure, shortened: as §1
[14] = Cmax in BALB-C mouse at 9 mg/kg, po by LC-MS/MS analysis; type: ADME, organism-based; parameters: dose 9 mg/kg, route oral; settings: in vivo; procedure, shortened: as §2
[15] = AUC (infinity) in BALB-C mouse at 9 mg/kg, po by LC-MS/MS analysis; type: ADME, organism-based; parameters: dose 9 mg/kg, time infinity, route oral; settings: in vivo; procedure, shortened: as §2
[16] = Half-life in BALB-C mouse at 9 mg/kg, po by LC-MS/MS analysis; type: ADME, organism-based; settings: in vivo; procedure, shortened: as §2
[17] = Oral bioavailability in BALB-C mouse at 9 mg/kg by LC-MS/MS analysis; type: ADME, organism-based; settings: in vivo; procedure, shortened: as §1
[18] = tested on: U2OS; assay: Inhibition of AKT phosphorylation in human U2OS cells; remark: listed apart in the source

With `CS(=O)(=O)N1CCN(Cc2nc3c(N4CCOCC4)nc(-c4cnc(N)nc4)cn3n2)CC1` the Tmax [1] was 1 h, the half-life [2] was 5.28 h and the bioavailability [3] was 88%. The Time [4] was > 12 h and the EC50 [5] was 0.04138 µg/mL (≈ 0.0872 µM).

`CS(=O)(=O)N1CCN(Cc2nc3c(N4CCOCC4)nc(-c4cnc(N)nc4)c(Cl)n3n2)CC1` showed a Tmax [6] of 1 h, a Cmax [7] of 1050 ng/mL and an AUC(0-inf) [8] of 5650 ng·h/mL. For the same molecule, the half-life [9] was 2.7 h, the bioavailability [10] was 73.1% and the EC50 [11] was 0.03491 µg/mL (≈ 0.0686 µM).

`CS(=O)(=O)N1CCN(Cc2cc3c(N4CCOCC4)nc(-c4cnc(N)nc4)cn3n2)CC1` showed an AUC(0-inf) [12] of 5820 ng·h/mL, a Tmax [13] of 1 h and a Cmax [14] of 938 ng/mL. It also gave an AUC(0-inf) [15] of 5150 ng·h/mL, a half-life [16] of 2.84 h and a bioavailability [17] of 29.5%. The EC50 [18] was 0.01444 µg/mL (≈ 0.0305 µM).
